This sample holds only a part of the variants without activity.

The chains are these.
B1: tRNA (parent)
chain: GUUCCGUUGGCGUAAUGGUAACGCGUCUCCCUCCUAAGGAGAAGACUGCGGGUUCGAGUCCCGUACGGAACG

The variants in this series derive from B1. Put plainly: yeast fitness relative to wild type (ratio to wild type); higher = fitter; tRNA-Arg(CCU), competitive growth, 37 C, YPD. In outline:
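A pool of Saccharomyces cerevisiae strains, each with a tRNA-Arg(CCU) gene variant at the native genomic locus, was competed in YPD at 37°C for 24 hours across six parallel replicates. The variants had been chemically synthesised at a 3% per-site mutation rate over 69 sites, and gene amplicons before and after competition were read by 100-nucleotide paired-end sequencing. Darwinian fitness relative to wild type rested on changes in genotype frequencies. Genotypes required ≥ 100 starting reads, and estimates < 0.5 were set to 0.5.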
Regarding GUUCCGUUGGCGUAAUGGUAACGCGUCUCCCUCCUCAGGAGAAGCCUGCGGGUACGUGUCCCGUUCGGAACG [A36C A45C U54A A57U A65U], the yeast fitness was not above 0.5.

As for GUUCCGUUGGCGUAAUGGUAACGCGUCUCCCUCCUCAGGAGAAGACUGCGGGUUCGAGUCCCGUACGGCACG [A36C A69C], the yeast fitness came to 0.644.

On to GUUCCGUUGGCGUAAUGGUAACGCGUCUCCCUCCUCAGGAGAAGCCUGCGGGUUGGAGUCCAGUACGAAACG [A36C A45C C55G C62A G68A], for which the yeast fitness was 0.575.

Regarding GUUCCGUUGGCGUAAUGGUAACGCGUCUCCCUCCUCGGGAGAAGACUGCGGGUUCCAGUCCCGUACGGAACG [A36C A37G G56C], the yeast fitness is not above 0.5.

With GUUCCGUUGGCGUAAUGGUAACGCGUCUCCCUCCUCAGGGGAAGACUACGGGUUCGAGUCCCGUUUGGUACG [A36C A40G G48A A65U C66U A69U], the yeast fitness is not above 0.5.

In the case of GUUCCGUUGGCGUAAUGGUAACGCGUCUCCCUCCUCAGGAGAAGACUGCGGGUUCGAGUCCCGUACGGAGCG [A36C A70G], the yeast fitness came out at 0.605.

For GUUCCGUUGGCGUAAUGGUAACGCGUCUCCCUCCUCAGGAGAAGACUGCGGGUUCGAGUCCCGUACGGACCG [A36C A70C], the yeast fitness turned out to be 0.605.

For the variant GUUCCGUUGGCGUAAUGGUAACGCGUCUCCCUCCGAAGGAGAAGACUGCGGGUUCAAGUCCCGUACGGAACG [U35G G56A], the yeast fitness was found to be 0.599.

For GUUCCGUUGGCGUAAUGGUAACGCGUCUCCCUCCGAAGGAGAAGACUGCGGGUUCGAGUCCCAUACGCAACG [U35G G63A G68C], the yeast fitness was not above 0.5.

As to GUUCCGUUGGCGUAAUGGUAACGCGUCUCCCUCCUCAGGAGUGGACUGCGGGUUCGAGUCCCCUACGGUACG [A36C A42U A43G G63C A69U], the yeast fitness was not above 0.5.

As for GUUCCGUUGGCGUAAUGGUAACGCGUCUCCCUCCUCAGGUGAAGACUGCGGGUUCGAGUCCCGUACGGAUCG [A36C A40U A70U], the yeast fitness is not above 0.5.

Regarding GUUCCGUUGGCGUAAUGGUAACGCGUCUCCCUCCUCAGGAGAAGACUGCGGGUUCGCGUCUCGUACGGCACG [A36C A57C C61U A69C], the yeast fitness was not above 0.5.

Turning to GUUCCGUUGGCGUAAUGGUAACGCGUCUCCCUCCUCGGGAGAAGACUGAGGGUUCGAGUCCCGUACGGUACG [A36C A37G C49A A69U], the yeast fitness is not above 0.5.

In the case of GUUCCGUUGGCGUAAUGGUAACGCGUCUCCCUCCUCCGGAGAAGACUGCGGGUUCGAGUCCCGUCCGGAACG [A36C A37C A65C], the yeast fitness is not above 0.5.

Turning to GUUCCGUUGGCGUAAUGGUAACGCGUCUCCCUCCUCAGGAGAAGACUGCGGGUUCGAGUCCCGUACGGAACG [A36C], the yeast fitness stood at 0.705.

Regarding GUUCCGUUGGCGUAAUGGUAACGCGUCUCCCUCCUCAGGAGAAGACUGCGGGUUCGAGUCCCGUCCGGAACG [A36C A65C], the yeast fitness stood at 0.601.

Turning to GUUCCGUUGGCGUAAUGGUAACGCGUCUCCCUCCUCAGGAGAAGAAUGUGGGUUCGAGUCCCGUACGGAACG [A36C C46A C49U], the yeast fitness was 0.562.

Regarding GUUCCGUUGGCGUAAUGGUAACGCGUCUCCCUCCUCCGGAGAAGACUGCGGGGUCGAGUCCCGUACGGACCG [A36C A37C U53G A70C], the yeast fitness was 0.582.

For the variant GUUCCGUUGGCGUAAUGGUAACGCGUCUCCCUCCUCCGGAGAAGACUGCGGGUUCGCGUCCCGUACGGAACG [A36C A37C A57C], the yeast fitness was not above 0.5.

In the case of GUUCCGUUGGCGUAAUGGUAACGCGUCUCCCUCCGAAGGAGAAGACUGCGGGUUCGAGUCCCGCACGGAGCG [U35G U64C A70G], the yeast fitness is not above 0.5.

GUUCCGUUGGCGUAAUGGUAACGCGUCUCCCUCCUCAGGAGAAGUCCGCGGCUUCGAGUCCCGUUCCGAACG [A36C A45U U47C G52C A65U G67C]: the yeast fitness was not above 0.5.

In the case of GUUCCGUUGGCGUAAUGGUAACGCGUCUCCCUCCUCAGGAGACGACUGCGGGUUCGAGUCCCGUACGGAACG [A36C A43C], the yeast fitness worked out at 0.626.

Consider GUUCCGUUGGCGUAAUGGUAACGCGUCUCCCUCCUCAGGAGCAGACUGCGGGUUCGAGUCCCGUACGGAACG [A36C A42C], for which the yeast fitness is 0.727.

GUUCCGUUGGCGUAAUGGUAACGCGUCUCCCUCCUCAGGAGAAGACUGCGGGUUCGCGUCCCGUACGAAACG [A36C A57C G68A]: the yeast fitness turned out to be 0.541.

Take GUUCCGUUGGCGUAAUGGUAACGCGUCUCCCUCCUCAGGAGAAGCCUACGGCUUCGAGUCCCGUACGAAACG [A36C A45C G48A G52C G68A]: the yeast fitness is not above 0.5.

Take GUUCCGUUGGCGUAAUGGUAACGCGUCUCCCUCCUCAGGAGUGGACUGCGGGUUCGAGUCCCGUACGGAGCG [A36C A42U A43G A70G]: the yeast fitness is not above 0.5.

Consider GUUCCGUUGGCGUAAUGGUAACGCGUCUCCCUCCUCGGGAGAAGACUGCGGGUUAGAGUCCCGUACGGAACG [A36C A37G C55A], for which the yeast fitness is 0.534.

Take GUUCCGUUGGCGUAAUGGUAACGCGUCUCCCUCCUCCGGAGAAGACUGCGGGUUCGAGUCCCGUACGGAACG [A36C A37C]: the yeast fitness was determined as 0.54.

Regarding GUUCCGUUGGCGUAAUGGUAACGCGUCUCCCUCCUCAGGGGAAGACUGCGGGUUCGAGUCCCGUACGGAACG [A36C A40G], the yeast fitness was determined as 0.566.

Consider GUUCCGUUGGCGUAAUGGUAACGCGUCUCCCUCCUCAGGAGAAGACUGCGGGUUCGGGUCCCGUACGGAACG [A36C A57G], for which the yeast fitness amounted to 0.642.

Consider GUUCCGUUGGCGUAAUGGUAACGCGUCUCCCUCCGAAGGAGAAGACUGCGGGUUCGAGUCCCGUACGCAACG [U35G G68C], for which the yeast fitness stood at 0.619.

As to GUUCCGUUGGCGUAAUGGUAACGCGUCUCCCUCCGAAGGAGAAGACUGCGGGUUCGAAUCCCGUACGGAACG [U35G G58A], the yeast fitness came to 0.675.

Turning to GUUCCGUUGGCGUAAUGGUAACGCGUCUCCCUCCGAAGGAGAAGACUGCGGGUUCGACUCCCGUACGGAACG [U35G G58C], the yeast fitness came to 0.653.

With GUUCCGUUGGCGUAAUGGUAACGCGUCUCCCUCCUCAGGAGAAGUCUGCGGGUUCGAGUCCCGUACGGAACG [A36C A45U], the yeast fitness amounted to 0.591.

GUUCCGUUGGCGUAAUGGUAACGCGUCUCCCUCCUCAGGUGAAGACUGCGGGUUCGCGUCCCGUACGGAACG [A36C A40U A57C]: the yeast fitness was 0.52.

As for GUUCCGUUGGCGUAAUGGUAACGCGUCUCCCUCCGAAGGAGAAGACUGCGGGUACGAGUCCUGUACGAAACG [U35G U54A C62U G68A], the yeast fitness was not above 0.5.

For GUUCCGUUGGCGUAAUGGUAACGCGUCUCCCUCCUCUGGAGAAGACUGCCGGUUCGAGUCCCGUACGGAACG [A36C A37U G50C], the yeast fitness turned out to be 0.576.

Turning to GUUCCGUUGGCGUAAUGGUAACGCGUCUCCCUCCUCAGGAGAUGACAGCGGGUACGAGUCCCGUACGGAACG [A36C A43U U47A U54A], the yeast fitness was not above 0.5.

The values are drawn from the RNAGym collection of RNA variant scans (doi:10.1126/science.aae0568).
